Laboratory results from ChEMBL document CHEMBL1148795 (J Med Chem, 2007).
Activity calls are given as the source filed them. The rule behind the calls is not given here.

Columns and labels:
[1] = target: Human immunodeficiency virus type 1 reverse transcriptase (Human immunodeficiency virus 1, UniProt Q72547); assay: Inhibition of HIV1 reverse transcriptase
[2] = test system: Human immunodeficiency virus 1; assay: Antiviral activity against HIV1 RF in human CEM-SS cells by XTT assay; type: functional, organism-based; conditions: for EC50: Human immunodeficiency virus 1, RF
[3] = Cytotoxicity against human CEM-SS cells by MTT assay; type: cell-based
[4] = Cytotoxicity against human MT4 cells by MTT assay; type: cell-based
[5] = Metabolic stability in rat plasma; type: ADME, cell-free
Summary of the method: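 Compounds were incubated in reconstituted rat plasma (two lots, checked with a control compound), with 1,1-diphenylethylene as internal standard. Aliquot supernatants were analysed by HPLC with UV detection. Half-lives came from regression fits of concentration versus time and were averaged over at least two replicates.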

[6] = test system: Human immunodeficiency virus 1; assay: Antiviral activity against HIV1 with RT Y181C mutation; type: functional, organism-based
Summary of the method: (§1)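 Cytoprotection assay in CEM-SS cells infected with HIV-1 strains engineered to carry the NNRTI-resistance RT mutation (K103N or Y181C). Activity is expressed as the EC50 for protection of the cells from virus-induced cytopathic effect.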

[7] = test system: Human immunodeficiency virus 1; assay: Antiviral activity against HIV1 with RT K103N mutation; type: functional, organism-based; summary of the method: as §1
[8] = test system: Human immunodeficiency virus 1; assay: Antiviral activity against HIV1 3B in human MT4 cells by MTT assay; conditions: for EC50: Human immunodeficiency virus 1, 3B
[9] = test system: Human immunodeficiency virus 2; assay: Antiviral activity against HIV2 ROD in human MT4 cells by MTT assay

Structure (SMILES)	IC50 [1] [µM]	Activity [2]	CC50 [3] [µM]	CC50 [4] [µM]	half-life [5] [h]	EC50 [6] [µM]	EC50 [7] [µM]	Activity [8]	Activity [9]	EC50 [2] [µM]	EC50 [8] [µM]	EC50 ([9]; Human immunodeficiency virus 2, ROD) [µM]
COC(=O)c1cc(/C(=C\CCc2nnc(C)o2)c2cccc(C#N)c2)cc(C)c1OC	29	inactive	4.5	8.1	1.89	> 100	> 50	inactive	inactive			
COc1c(C)cc(/C(=C/CCc2nnc(C)o2)c2ccc3oc(=O)n(C)c3c2)cc1C(=O)SC	2.6		5.9	12	12.3	> 100	1			0.6	0.69	4.7
COc1c(C)cc(/C(=C\CCCc2nnc(C)o2)c2cccc(C#N)c2)cc1C(=O)SC	0.52		12	36	3.68	> 100	1.2		inactive	0.5	0.83	
